In publication PMC7391373 (ACS Omega, 2020):

How the values were obtained:
[1] = in vitro cytotoxicity, MTT assay, dermal fibroblasts; format: cell-based; details: human, primary culture of normal human dermal fibroblasts
Procedure, shortened: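 HeLa cells and primary normal human dermal fibroblasts (fibroblasts used within seven passages) were kept in DMEM with 10% fetal calf serum and 2 mM glutamine at 37 °C, 5% CO2. Cells were seeded at 5000–10 000 per well; after 24 h they received test compound (10–640 μg) in duplicate for 48 h. MTT (1 mg/mL stock) was added for 1 h, formazan was dissolved in DMSO, and OD was read at 450 nm.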

[2] = biochemical assays, liver and kidney function tests; format: in vivo, Mus musculus
Procedure, shortened: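 In P. berghei-infected Laca mice (oral dosing once daily D0–D3), blood was collected from the tail vein on day 10 and from survivors on day 28. Serum ALP, SGOT, SGPT and bilirubin (liver) and urea and creatinine (kidney) were measured with commercial diagnostic kits. Data are mean ± SD, five mice per group.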

[3] = system: P. falciparum RKL-9 (chloroquine-resistant); test: schizont maturation inhibition assay, RKL-9 strain; format: cell-based, Plasmodium falciparum
Procedure, shortened: (§1)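 P. falciparum (3D7 chloroquine-sensitive; RKL-9 chloroquine-resistant) was cultured in A+ human erythrocytes in RPMI-1640 with 10% human AB+ serum. Ring-synchronized parasites (2–3% parasitemia, 1.8% final haematocrit) were exposed in duplicate to test compound at 1–16 μg/mL for 48 h at 37 °C, 5% CO2. Positive controls were chloroquine 10 μM and artesunate 2 μM. Schizont inhibition versus controls was scored on Giemsa smears. SI was calculated as CC50 (HeLa/fibroblasts) divided by IC50.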

[4] = system: P. falciparum 3D7 (chloroquine-sensitive); test: schizont maturation inhibition assay, 3D7 strain; format: cell-based, Plasmodium falciparum
Procedure, shortened: as §1

[5] = system: Plasmodium berghei (NK-65); test: in vivo suppressive activity, Peter's 4 day test; details: for chemosuppression (%), day 5 / parasitemia (%), day 5 / mean survival time (MST): mice; for parasitemia (%), day 28: surviving mice
Procedure, shortened: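 Peters 4-day suppressive test in Laca Swiss albino mice (6–8 weeks, 25 ± 2 g), five per group. On D0, mice received 1 × 10^6 P. berghei NK-65-infected erythrocytes i.p. Dosing began 1 h post-inoculation, oral, once daily D0–D3 (0.2 mL). Giemsa tail smears were taken 24 h after the last dose. Chemosuppression was calculated from mean parasitemia relative to infected controls. Survival and parasitemia were followed to day 28.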

[6] = acute toxicity; oral administration; cited from earlier work
[7] = system: RAW 264.7 murine macrophage cells; test: determination of nitric oxide; format: cell-based
[8] = monotherapy 10 mg/kg oral OD D0–D3
[9] = monotherapy 20 mg/kg oral OD D0–D3
[10] = monotherapy 50 mg/kg oral OD D0–D3
[11] = monotherapy 100 mg/kg oral OD D0–D3
[12] = monotherapy 4 mg/kg oral OD D0–D3

## COC(=O)[C@@H]1Cc2c([nH]c3ccccc23)[C@@H](c2ccc3c(c2)OCO3)N1 [9a, (1R,3S)-methyl 1-(benzo[d][1,3]dioxol-5-yl)-2,3,4,9-tetrahydro-1H-pyrido[3,4-b]indole-3-carboxylate]
[1]
  viability at 48 h, 640 μg/mL: 56.5 ± 5.07%
[2]; monotherapy 100 mg/kg
  levels of renal function biomarkers (creatinine, urea): within the normal range
[2]; monotherapy 50 and 100 mg/kg, day 10 and day 28
  levels of ALP, SGOT, SGPT, and bilirubin: within normal range
[3]; CC50 / IC50 on RKL-9
  selectivity index (SI): > 10
[3]; Plasmodium falciparum, 48 h, RKL-9 strain
  IC50: < 1 mg/L
[3]; Plasmodium falciparum, read-out: inhibition (schizont maturation)
  inhibition at 1 µg/mL: > 75%
[4]; CC50 / IC50 on 3D7
  selectivity index (SI): > 10
[4]; Plasmodium falciparum, 3D7, 48 h, 3D7 strain, 48 h
  IC50: < 1 mg/L
[4]; Plasmodium falciparum, 3D7, read-out: inhibition (schizont maturation)
  inhibition at 1 µg/mL: > 75%
[5]; [8]
  chemosuppression (%), day 5: 40.49%
  parasitemia (%), day 5: 17.31 ± 2.40 (n = 5) %
[5]; [9]
  chemosuppression (%), day 5: 46.82%
  parasitemia (%), day 5: 15.47 ± 2.69 (n = 5) %
[5]; [10]
  chemosuppression (%), day 5: 64.76%
  parasitemia (%), day 5: 10.25 ± 4.93 (n = 5) %
  parasitemia (%), day 28: 3.43 ± 0.51 (n = 2) %
[5]; monotherapy 50 mg/kg
  mean survival time (MST): 21.8 ± 6.09 days
[5]; [11]
  chemosuppression (%), day 5: 91.19%
  parasitemia (%), day 5: 2.56 ± 1.71 (n = 5) %
  parasitemia (%), day 28: 2.41 ± 0.97 (n = 3) %
[5]; monotherapy 100 mg/kg
  mean survival time (MST): 22.6 ± 7.79 days
[6]
  LD50: > 4000 mg/kg
[7]; 100 μg/mL
  nitrite production from macrophages: comparable to the normal cells

## C[C@H]1[C@H](OC(=O)CCC(=O)O)O[C@@H]2O[C@@]3(C)CC[C@H]4[C@H](C)CC[C@@H]1[C@@]24OO3 [artesunate, reference compound]
[3]; Plasmodium falciparum
  inhibition at 2 µM: 100%
[4]; Plasmodium falciparum, 3D7
  inhibition at 2 µM: 100%
[5]; [12]
  chemosuppression (%), day 5: 94.01%
  parasitemia (%), day 5: 1.74 ± 0.83 (n = 5) %
[5]; monotherapy 4 mg/kg
  mean survival time (MST): 18.6 ± 2.19 days
[5]; [10]
  chemosuppression (%), day 5: 99.89%
  parasitemia (%), day 5: 0.03 ± 0.01 (n = 5) %
  parasitemia (%), day 28: 0 ± 0 (n = 2) %
[5]; monotherapy 50 mg/kg
  mean survival time (MST): 22.4 ± 5.77 days
[7]; 2 μM
  nitrite production from macrophages: comparable to the normal cells

## CCN(CC)CCCC(C)Nc1ccnc2cc(Cl)ccc12 (centres unmarked) [chloroquine, reference compound]
[3]; Plasmodium falciparum
  inhibition at 10 µM: 96.8%
[4]; Plasmodium falciparum, 3D7
  inhibition at 10 µM: 96.8%
[5]; [8]
  chemosuppression (%), day 5: 94.22%
  parasitemia (%), day 5: 1.68 ± 1.06 (n = 5) %
  parasitemia (%), day 28: 0 ± 0 (n = 5) %
